In brackets after ≈: the same amount, converted by molar mass.
Experiments:
Solanum lycopersicum = assay: Phytotoxicity in tomato leaf assessed as chlorosis in the leaf at 10^-5 M by tomato cutting assay; type: organism-based; settings: in vivo, 10 µM
Procedure, shortened: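 Young greenhouse tomato plants cut with razor; stems immersed in toxin solutions (10^-3 to 10^-6 M; compound in small MeOH volume diluted with water) 24 h at 22 °C, 12-h photoperiod, fluorescent light. Then moved to distilled water 48 h under same conditions; symptoms (e.g. chlorosis, wilting) scored visually.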

[1] = Toxicity against Artemia salina larvae; type: organism-based; settings: in vivo
Procedure, shortened: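 Quadruplicate wells; mortality counted after 24 and 36 h at 27 °C. LC50 from probit analysis of dose-mortality data from six independent experiments.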

Pichia kluyveri = assay: Antifungal activity against Pichia kluyveri ITEM 1649 at 15 ug/disk by paper disk method; type: functional
Procedure, shortened: (§1)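 Agar overlay disk diffusion on plant-derived filamentous fungi and yeasts: 0.7% water-agar seeded with 10^4 conidia/mL or a yeast cell suspension, poured over PDA. 6-mm cellulose disks were loaded from methanolic solutions and air-dried, with nystatin as comparator. Plates ran 24-72 h at 25 °C; inhibition halo was measured over three disks. Agar beneath disks was subcultured on PDA to separate fungicidal from fungistatic, scored in four classes; run twice, averaged.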

Fusarium subglutinans = assay: Antifungal activity against Fusarium subglutinans at 15 ug/disk by paper disk method; type: functional
Procedure, shortened: (§2)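 Agar diffusion: a 0.7% water-agar overlay carrying 10^4 conidia/mL (or yeast cells) is poured on PDA. 6-mm cellulose disks loaded with methanolic compound at 5 or 15 µg/disk are air-dried and applied, with nystatin as comparator. Plates incubated 24-72 h at 25 °C; inhibition halo diameter read from three disks. Agar under each disk is subcultured on PDA to score fungicidal/fungistatic effect. Experiment run twice and averaged.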

Alternaria alternata [2] = assay: Antifungal activity against Alternaria alternata ITEM 468 at 15 ug/disk by paper disk method; type: functional; procedure, shortened: as §2
Alternaria alternata [3] = assay: Antifungal activity against Alternaria alternata ITEM 511 at 15 ug/disk by paper disk method; type: functional; procedure, shortened: as §2
Alternaria alternata [4] = assay: Antifungal activity against Alternaria alternata ITEM 526 at 15 ug/disk by paper disk method; type: functional; procedure, shortened: as §2
Alternaria alternata [5] = assay: Antifungal activity against Alternaria alternata ITEM 750 at 15 ug/disk by paper disk method; type: functional; procedure, shortened: as §2
Alternaria citri = assay: Antifungal activity against Alternaria citri ITEM 466 at 15 ug/disk by paper disk method; type: functional
Procedure, shortened: (§3)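 Agar overlay diffusion: 0.7% water-agar with 10^4 conidia/mL of test fungus poured over PDA; 6-mm cellulose disks impregnated with methanolic compound solution, air-dried. Incubated 25 °C for 24-72 h by fungus; growth-inhibition halo diameter from three replicate disks. Agar under disks then subcultured on PDA to score fungicidal/fungistatic classes. Repeated twice, averaged.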

Ascochyta rabiei = assay: Antifungal activity against Ascochyta rabiei ITEM 1067 at 15 ug/disk by paper disk method; type: functional; procedure, shortened: as §2
Aspergillus flavus = assay: Antifungal activity against Aspergillus flavus ITEM 9 at 15 ug/disk by paper disk method; type: functional; procedure, shortened: as §2
Aspergillus parasiticus = assay: Antifungal activity against Aspergillus parasiticus ITEM 11 at 15 ug/disk by paper disk method; type: functional; procedure, shortened: as §2
Botrytis cinerea [6] = assay: Antifungal activity against Botrytis cinerea ITEM 966 at 15 ug/disk by paper disk method; type: functional; procedure, shortened: as §2
Botrytis cinerea [7] = assay: Antifungal activity against Botrytis cinerea at 15 ug/disk by paper disk method; type: functional; procedure, shortened: as §2
[8] = system: Cladosporium cladosporioides; assay: Antifungal activity against Cladosporium cladosporioides ITEM 2079 at 15 ug/disk by paper disk method; type: functional; procedure, shortened: as §2
Cladosporium cucumerinum = assay: Antifungal activity against Cladosporium cucumerinum ITEM 2095 at 15 ug/disk by paper disk method; type: functional; procedure, shortened: as §2
[9] = system: Colletotrichum gloeosporioides; assay: Antifungal activity against Colletotrichum gloeosporioides ITEM 1729 at 15 ug/disk by paper disk method; type: functional; procedure, shortened: as §2
Fusarium acuminatum = assay: Antifungal activity against Fusarium acuminatum ITEM 795 at 15 ug/disk by paper disk method; type: functional; procedure, shortened: as §2
Fusarium graminearum = assay: Antifungal activity against Fusarium graminearum ITEM 2 at 15 ug/disk by paper disk method; type: functional; procedure, shortened: as §3
Fusarium verticillioides = assay: Antifungal activity against Fusarium moniliforme ITEM 1497 at 15 ug/disk by paper disk method; type: functional; procedure, shortened: as §2
Fusarium oxysporum [10] = assay: Antifungal activity against Fusarium oxysporum ITEM 149 at 15 ug/disk by paper disk method; type: functional; procedure, shortened: as §2
Fusarium oxysporum [11] = assay: Antifungal activity against Fusarium oxysporum ITEM 1462 at 15 ug/disk by paper disk method; type: functional; procedure, shortened: as §2
Penicillium verrucosum = assay: Antifungal activity against Penicillium verrucosum ITEM 439 at 15 ug/disk by paper disk method; type: functional; procedure, shortened: as §1
[12] = system: Fusarium oxysporum f. sp. lycopersici; assay: Antifungal activity against Fusarium oxysporum f. sp. lycopersici ITEM 1462 at 15 ug/disk by paper disk method; type: functional; procedure, shortened: as §2
Fusarium incarnatum = assay: Antifungal activity against Fusarium semitectum ITEM 393 at 15 ug/disk by paper disk method; type: functional; procedure, shortened: as §2
Plenodomus tracheiphilus = assay: Antifungal activity against Phoma tracheiphilla ITEM 1605 at 15 ug/disk by paper disk method; type: functional; procedure, shortened: as §1
[13] = system: Penicillium brevicompactum; assay: Antifungal activity against Penicillium brevicompactum ITEM 449 at 15 ug/disk by paper disk method; type: functional; procedure, shortened: as §1
[14] = system: Meyerozyma guilliermondii; assay: Antifungal activity against Candida guilliermondii ITEM 1638 at 15 ug/disk by paper disk method; type: functional; procedure, shortened: as §2
Candida maltosa = assay: Antifungal activity against Candida maltosa ITEM 1639 at 15 ug/disk by paper disk method; type: functional; procedure, shortened: as §2
Kluyveromyces marxianus = assay: Antifungal activity against Kluyveromyces fragilis ITEM 1657 at 15 ug/disk by paper disk method; type: functional; procedure, shortened: as §1
Kluyveromyces lactis = assay: Antifungal activity against Kluyveromyces lactis ITEM 1656 at 15 ug/disk by paper disk method; type: functional; procedure, shortened: as §1
Wickerhamomyces anomalus [15] = assay: Antifungal activity against Pichia anomala ITEM 1625 at 15 ug/disk by paper disk method; type: functional; procedure, shortened: as §1
Wickerhamomyces anomalus [16] = assay: Antifungal activity against Pichia anomala ITEM 1661 at 15 ug/disk by paper disk method; type: functional; procedure, shortened: as §1
Starmera dryadoides = assay: Antifungal activity against Pichia dryadoides ITEM 1663 at 15 ug/disk by paper disk method; type: functional; procedure, shortened: as §1
[17] = system: Meyerozyma guilliermondii; assay: Antifungal activity against Pichia guilliermondii ITEM 1644 at 15 ug/disk by paper disk method; type: functional; procedure, shortened: as §1
Saccharomyces cerevisiae = assay: Antifungal activity against Saccharomyces cerevisiae ITEM 1633 at 15 ug/disk by paper disk method; type: functional; procedure, shortened: as §1
Rhodotorula mucilaginosa = assay: Antifungal activity against Rhodotorula pilimanae at 15 ug/disk by […]; type: functional

CCCCc1ccc(C(=O)O)nc1 [FUSARIC ACID]
Activity (Solanum lycopersicum): Active

CC(=O)OC[C@@H](C)C1=C(O)C(=O)[C@@]2(C)C/C=C(\C)CC/C=C(\C)CC[C@H](O)/C(C)=C/C[C@H]12 [FUSAPROLIFERIN]
LC50 [1]: 23.7 µg/mL (≈ 53.3 µM)

NYSTATIN
Activity (Pichia kluyveri): 16.5 mm
Activity (Fusarium subglutinans): 24 mm
inhibition zone (IZ) (Alternaria alternata [2]): 30.2 mm
inhibition zone (IZ) (Alternaria alternata [3]): 32.2 mm
inhibition zone (IZ) (Alternaria alternata [4]): 28.7 mm
inhibition zone (IZ) (Alternaria alternata [5]): 29.2 mm
inhibition zone (IZ) (Alternaria citri): 30 mm
inhibition zone (IZ) (Ascochyta rabiei): 38.5 mm
inhibition zone (IZ) (Aspergillus flavus): 29 mm
inhibition zone (IZ) (Aspergillus parasiticus): 28.7 mm
inhibition zone (IZ) (Botrytis cinerea [6]): 31.2 mm
inhibition zone (IZ) (Botrytis cinerea [7]): 31 mm
inhibition zone (IZ) [8]: 37.3 mm
inhibition zone (IZ) (Cladosporium cucumerinum): 32.7 mm
inhibition zone (IZ) [9]: 38.2 mm
inhibition zone (IZ) (Fusarium acuminatum): 20.8 mm
inhibition zone (IZ) (Fusarium graminearum): 25.9 mm
inhibition zone (IZ) (Fusarium verticillioides): 18.7 mm
inhibition zone (IZ) (Fusarium oxysporum [10]): 19.5 mm
inhibition zone (IZ) (Fusarium oxysporum [11]): 20 mm
inhibition zone (IZ) (Penicillium verrucosum): 28.2 mm
inhibition zone (IZ) [12]: 21.7 mm
inhibition zone (IZ) (Fusarium incarnatum): 27 mm
inhibition zone (IZ) (Plenodomus tracheiphilus): 31.8 mm
inhibition zone (IZ) [13]: 18.3 mm
inhibition zone (IZ) [14]: 20 mm
inhibition zone (IZ) (Candida maltosa): 20 mm
inhibition zone (IZ) (Kluyveromyces marxianus): 19.5 mm
inhibition zone (IZ) (Kluyveromyces lactis): 18 mm
inhibition zone (IZ) (Wickerhamomyces anomalus [15]): 18.8 mm
inhibition zone (IZ) (Wickerhamomyces anomalus [16]): 15 mm
inhibition zone (IZ) (Starmera dryadoides): 19 mm
inhibition zone (IZ) [17]: 18.5 mm
inhibition zone (IZ) (Saccharomyces cerevisiae): 21 mm
inhibition zone (IZ) (Rhodotorula mucilaginosa): 28.5 mm
